The results in this text go back to ChEMBL document CHEMBL3244255, “Methotrexate analogues. 10. Direct coupling of methotrexate and diethyl L-glutamate in the presence of peptide bond-forming reagents” (J Med Chem, 1978).

Converted amounts (≈) assume the structure as drawn. Where only a bound is given, the exact number is not on record here.

Series [1] can be described thus: Retardation factor of the compound using C6H6-MeOH-AcOH at ratio of 45:30:1 as solvent system by thin layer chromatography. Type of series: physicochemical.
The nature of series [2]: Retardation factor of the compound using C6H6-MeOH-AcOH at ratio of 9:6:1 as solvent system by thin layer chromatography. Type of series: physicochemical.
A short description of series [3]: Retardation factor of the compound using C6H6-MeOH-AcOH at ratio of 9:3:1 as solvent system by thin layer chromatography. The format is physicochemical.
Series [4] can be described thus: Retardation factor of the compound using CHCl3-MeOH at ratio of 1:1 as solvent system by thin layer chromatography. Type of series: physicochemical.
Series [5] can be described thus: Retardation factor of the compound using CHCl3-MeOH at ratio of 3:1 as solvent system by thin layer chromatography. Type of series: physicochemical.
Series [6] can be described thus: Retardation factor of the compound using CHCl3-MeOH at ratio of 6:1 as solvent system by thin layer chromatography. The format is physicochemical.
The subject of series [7] is L1210. Kind of series: Antitumor activity against mouse L1210 cells xenografted in mouse assessed as increase in median host lifespan at 160 mg/kg, ip administered q3d on days 1, 4 and 7. Type of series: functional. Particulars: route intraperitoneal. The method, boiled down: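 Mice implanted ip with 10^5 L1210 leukemia cells. Drug was dissolved in 0.005 M sodium phosphate buffer, pH 7.4, freshly prepared before use, and injected ip on days 1, 4 and 7 after implantation. The dose range tested was 20–160 mg/kg. Five mice per group, 15 controls. Read-out is the percent increase in median life span versus untreated mice.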

The test system of a further series is Mus musculus. Kind of series: Toxicity in mouse xenografted with mouse L1210 cells assessed as body weight loss at 80 to 160 mg/kg, ip administered q3d on days 1,4 and 7. Particulars: in vivo. Also noted: dose 80-160 mg/kg, route intraperitoneal. Type of series: organism-based. The method, boiled down: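 Mice were implanted ip with 10^5 L1210 cells and dosed ip on days 1, 4 and 7 after implantation. Soluble compounds were dissolved in freshly prepared 0.005 M sodium phosphate, pH 7.4; an insoluble one was suspended in 10% Tween 80. Groups had five mice, with 15 untreated controls, and body weight loss was scored as toxicity.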

In a further series the test system is CCRF-CEM. The series is described as follows: Growth inhibition of human CCRF-CEM cells. The conditions noted are these: read-out: ID50 (the source's name). The format is functional. The method, boiled down: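 Human lymphoblastic leukaemia CCRF-CEM cells were grown in culture with the compound, and the concentration giving 50% growth inhibition (ID50) was reported in µg/mL.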

Series [8] has as its system L1210. Kind of series: Anticancer activity against mouse L1210 cells xenografted in mouse assessed as increase in median host survival at 120 mg/kg, ip administered q3d on days 1, 4, 7. Type of series: functional. The conditions noted are these: route intraperitoneal.
Series [9] concerns L1210. Kind of series: Antitumor activity against mouse L1210 cells xenografted in mouse assessed as increase in median host lifespan at 15 mg/kg, ip administered q3d on days 1, 4 and 7. Particulars: route intraperitoneal. Type of series: functional. In a few lines:
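L1210 murine leukemia, 10^5 cells implanted ip; drug given ip on days 1, 4 and 7 after implantation, as disodium salt in aqueous solution. Five mice per treated group, 15 untreated controls. Read-out is the percent increase in median survival time over untreated mice.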

Take `CCOC(=O)CC[C@H](NC(=O)CC[C@H](NC(=O)c1ccc(N(C)Cc2cnc3nc(N)nc(N)c3n2)cc1)C(=O)O)C(=O)OCC` [listing 1 of 2 here]: the Rf in [1] was 0.44; in series [2], 0.35; in series [3], 0.2; in series [4] it was 0.23; in [5], 0.02; in [6], 0.01. The figures for the Activity with L1210 [7] and in the series on Mus musculus were 40% and “Toxic”, respectively. The IC50 in the series with CCRF-CEM was determined as 0.88 µg/mL (≈ 1.38 µM).

Consider `CCOC(=O)CC[C@H](NC(=O)[C@H](CCC(=O)O)NC(=O)c1ccc(N(C)Cc2cnc3nc(N)nc(N)c3n2)cc1)C(=O)OCC`, for which the Rf in series [1] worked out at 0.58; in series [2] it was 0.46; in series [3], 0.31; in [4], 0.28; in series [5], 0.1; in series [6] it was 0.04. Besides, the Activity is listed as 10% in the series with L1210 [7] and “Toxic” in the series on Mus musculus. Further, in the series with CCRF-CEM, the IC50 is greater than 10 µg/mL.

With `CCOC(=O)CC[C@H](NC(=O)CC[C@H](NC(=O)c1ccc(N(C)Cc2cnc3nc(N)nc(N)c3n2)cc1)C(=O)N[C@@H](CCC(=O)OCC)C(=O)OCC)C(=O)OCC`, the values for the Rf in series [4], in [5] and in series [6] were 0.82, 0.78 and 0.46, respectively. Further, the IC50 with CCRF-CEM was determined as 3.8 µg/mL (≈ 4.61 µM).

Take `CCOC(=O)CC[C@H](NC(=O)CC[C@@H](NC(=O)c1ccc(N(C)Cc2cnc3nc(N)nc(N)c3n2)cc1)C(=O)N[C@@H](CCC(=O)OCC)C(=O)OCC)C(=O)OCC`: the Rf in [4] came out at 0.82; in series [5], 0.77; in series [6] it was 0.43. The IC50 in the series on CCRF-CEM turned out to be 9 µg/mL (≈ 10.9 µM).

Consider `CCOC(=O)CC[C@H](NC(=O)CC[C@H](NC(=O)c1ccc(N(C)Cc2cnc3nc(N)nc(N)c3n2)cc1)C(=O)OCC)C(=O)OCC`, for which the results for the Rf in series [4], in series [5] and in [6] were 0.79, 0.76 and 0.44, respectively. Besides, the IC50 with CCRF-CEM worked out at 1.8 µg/mL (≈ 2.7 µM).

Consider `CCOC(=O)CC[C@H](NC(=O)c1ccc(N(C)Cc2cnc3nc(N)nc(N)c3n2)cc1)C(=O)N[C@@H](CCC(=O)OCC)C(=O)OCC`, for which the Rf in series [4] is given as 0.79; in series [5], 0.73; in series [6], 0.4. In the series with CCRF-CEM, the IC50 is 0.85 µg/mL (≈ 1.27 µM).

As for `CCOC(=O)CC[C@H](NC(=O)CC[C@H](NC(=O)c1ccc(N(C)Cc2cnc3nc(N)nc(N)c3n2)cc1)C(=O)O)C(=O)OCC` [listing 2 of 2 here], in the series with L1210 [8], the survival at 120 mg/kg worked out at 77%.

As for `CCOC(=O)CCC(NC(=O)CCC(NC(=O)c1ccc(N(C)Cc2cnc3nc(N)nc(N)c3n2)cc1)C(=O)NC(CCC(=O)OCC)C(=O)OCC)C(=O)OCC` (mixture of isomers), the Rf in [1] was determined as 0.82; in [2], 0.68; in series [3] it was 0.47; in series [4] it was 0.82; in series [5], 0.77; in series [6], 0.4.

Take `CN(Cc1cnc2nc(N)nc(N)c2n1)c1ccc(C(=O)N[C@@H](CCC(=O)[O-])C(=O)[O-])cc1.[Na+].[Na+]` [METHOTREXATE SODIUM]: the Activity with L1210 [9] was found to be 60%.

Regarding `CN(Cc1cnc2nc(N)nc(N)c2n1)c1ccc(C(=O)N[C@@H](CCC(=O)O)C(=O)O)cc1` [METHOTREXATE], in the series with CCRF-CEM, the IC50 was 0.003 µg/mL (≈ 0.0066 µM).
